Compound activity deposited in PubChem by several laboratories.
In the library only some 2.9% were active in any assay of this set; here they are far more common.
NRP1-CendR mod = modulators of CendR peptide binding to NRP-1, primary screen, biochemical, fluorescence polarization, uHTS; Neuropilin-1 (Homo sapiens), O14786; FAM-RPARPAR peptide binding to NRP-1; inhibition, % at 25 µM; hit rate 0.85% among 360,000; AID 602438, 2012;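 active = inhibition or corrected inhibition above about 18%, plus a signal ratio from 0.5 to 1.5, limit read from the data, passing the limit was not always enough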
Target sequence (O14786 whole entry, looked up): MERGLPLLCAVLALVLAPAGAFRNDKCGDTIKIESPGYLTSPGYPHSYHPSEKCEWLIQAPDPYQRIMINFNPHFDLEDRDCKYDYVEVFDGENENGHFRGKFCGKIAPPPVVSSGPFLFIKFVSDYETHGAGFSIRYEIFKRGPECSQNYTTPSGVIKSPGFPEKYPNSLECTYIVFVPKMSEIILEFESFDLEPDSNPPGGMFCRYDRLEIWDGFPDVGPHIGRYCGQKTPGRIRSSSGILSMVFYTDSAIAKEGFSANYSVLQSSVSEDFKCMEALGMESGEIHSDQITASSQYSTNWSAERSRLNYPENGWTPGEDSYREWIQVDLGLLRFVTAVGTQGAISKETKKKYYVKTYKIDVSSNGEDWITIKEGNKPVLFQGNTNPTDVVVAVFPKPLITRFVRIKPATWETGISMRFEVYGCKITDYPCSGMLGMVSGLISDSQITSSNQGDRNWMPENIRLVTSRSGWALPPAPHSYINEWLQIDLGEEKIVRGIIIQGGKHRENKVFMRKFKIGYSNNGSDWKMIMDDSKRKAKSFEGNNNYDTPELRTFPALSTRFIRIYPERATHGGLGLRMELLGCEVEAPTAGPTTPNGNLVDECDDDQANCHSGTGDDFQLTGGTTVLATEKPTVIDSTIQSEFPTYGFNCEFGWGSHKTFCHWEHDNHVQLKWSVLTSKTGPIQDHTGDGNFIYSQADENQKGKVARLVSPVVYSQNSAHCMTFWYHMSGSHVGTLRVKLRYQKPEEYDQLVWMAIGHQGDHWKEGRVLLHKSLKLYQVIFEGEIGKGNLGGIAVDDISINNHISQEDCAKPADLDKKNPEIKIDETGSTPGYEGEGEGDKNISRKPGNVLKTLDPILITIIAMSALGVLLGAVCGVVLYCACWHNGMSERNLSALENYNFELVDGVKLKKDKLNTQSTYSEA
ADAM10 inh = human ADAM10 inhibitors, primary screen, biochemical, QFRET, HTS; Disintegrin and metalloproteinase domain-containing protein 10 (Homo sapiens), O14672; recombinant ADAM10, EDANS/DABCYL FRET peptide cleavage, 3 h; inhibition, % at 7 µM; hit rate 0.62% among 370,000;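 active = inhibition above a per-campaign cutoff equal to the mean of compounds falling between control-based bounds plus 3 SD, cut at about 20% in these data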;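 also: 0% = DMSO wells while the 100% control is not disclosed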
CaV13 FRET inh = Primary screen for inhibitors of IQ motif and Ca2+-dependent inactivation inhibitor domain binding in CACNA1D, Förster resonance energy transfer in living cells, …. HEK cells, CFP/YFP FRET ICDI-IQ, plate reader, 10 min; percent FRET-ratio fall versus neutral wells. inhibition, % at 12.3 µM. hit rate 0.098% among 340,000. AID 743397;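 active = mean replicate inhibition of at least 30% and at least 1% of replicates passing that level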;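 also: 0% = median of the neutral control wells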
ADAM17 inh = ADAM17 inhibitors, primary screen, biochemical, QFRET; Disintegrin and metalloproteinase domain-containing protein 17 (Homo sapiens), P78536; recombinant ADAM17, EDANS/DABCYL FRET peptide cleavage; inhibition, % at 6.95 µM; hit rate 0.83% among 370,000;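 active = inhibition above the mean of compounds lying between control limits plus 3 SD, set per campaign, cut at about 8.5% in these data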;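 also: 0% = DMSO-only wells as the low control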
FAS TE block = FAS thioesterase domain inhibitors, primary screen, biochemical, fluorescence intensity, uHTS | recombinant FAS-TE, OMFH fluorogenic substrate, fluorescence endpoint | inhibition, % at 15 µM | hit rate 0.67% among 360,000 | AID 602261, 2012;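 active = compounds whose normalised, plate-corrected inhibition of enzyme fluorescence in the single-dose primary screen is 50% or more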;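 also: 0% = DMSO with enzyme and 100% = substrate without enzyme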
Arr AP2 block = inhibitors of beta-arrestin/AP2 binding, primary screen, biochemical, GPCR trafficking, flow cytometry | beta-arrestin 1 C-terminal peptide binding to AP2 beta2-adaptin appendage (human) | hit rate 0.31% among 340,000 | FITC-arrestin peptide / GST-AP2 beads; AP2 beta2 appendage carries R879A mutation | inhibition, % at 10 µM;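 active = inhibition above a set limit, near 3 SD of compounds lacking own fluorescence, cut at about 54% in these data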;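 also: plate controls were DMSO wells for no effect and 5 µM unlabelled arrestin peptide for full effect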
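System: GST-AP2 R879A glutathione beads. Medium: PBS with 0.05% Tween 20 and 0.1% BSA. Also added: FITC-arrestin peptide, 50 nM. Incubation: 12 min plus 1 h, RT. Measured by: high-throughput flow cytometry of beads, ex 488, em 535 nm. Evaluation: percent drop in bead-associated FITC signal.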
* marks the source's active call; other numbers are inactive results; i = inactive; . = not tested or not shown; + = active, no number; ! = not active in a repeat.

SMILES	NRP1-CendR mod	ADAM10 inh	CaV13 FRET inh	ADAM17 inh	FAS TE block	Arr AP2 block
O=C(Nc1nc(-c2ccccc2)cs1)C1CCCN(S(=O)(=O)c2ccccc2)C1 (stereo not given)	-0.7	16.9	-6.2	9.4*	32.3	-3.2
N#Cc1ccc(C(=O)Nc2ccc3ccccc3c2)cc1	16.8	-17.6	-6.8	-14.3	8.3	-3.0
CCN(C)C1CN(Cc2cn(Cc3ccc(C(F)(F)F)cc3)nn2)S(=O)(=O)C1 (stereo not given)	9.8	-20.6	-6.5	-0.8	-10.6	.
Cc1cc(OC(=O)c2ccccc2C)c([N+](=O)[O-])c(=O)[nH]1	34.1*	0.3	-3.3	-6.4	-4.9	-5.4
NC(=O)c1ncn([C@@H]2O[C@H](C(=O)N[C@H](Cc3c[nH]c4ccccc34)C(=O)NCC(=O)N3CCCCC3)[C@@H](O)[C@H]2O)n1	.	-5.5	-4.2	-3.0	.	.
CCC(=O)N1CCCC(C)(C(=O)Nc2ccc(OC(F)F)cc2)C1 (stereo not given)	-8.6	3.9	-7.3	2.0	-4.4	.
Clc1ccccc1-c1ccc2nccn2c1	13.0	-16.0	-5.0	-4.7	-7.6	.
[O-][n+]1cccc2c(Br)cc(Br)c(O)c21	13.3	-16.7	3.3	-4.4	7.8	17.8
COc1ccccc1Nc1nc2cc(C)ccc2cc1C#N	1.7	4.2	-3.2	2.2	-4.1	-1.7
COc1ccccc1C(=O)NC(=O)CSc1nncn1C	26.2*	-13.9	-5.4	-3.2	-3.0	3.8
COC(=O)[C@]12C[C@H](CC(=O)NCCc3ccccc3OC)C(=O)N(Cc3ccccc3)C1=C[C@H](COCc1ccccc1)O[C@@H]2C	.	7.3	.	1.9	.	.
CCN(CC)c1nc(C#N)cc(-c2ccc(OC)cc2)n1	24.1*	-15.4	-4.3	-12.2	20.3	-7.8
CC(COc1cccc(C(F)(F)F)c1)CN1CCC(C(O)(c2ccccc2)c2ccccc2)CC1 (stereo not given)	.	7.8	.	4.9	.	.
COc1cc(C)ccc1C(=O)N1CCC(Oc2cccnc2)CC1	.	-1.7	.	-5.0	.	.
CN(CC(=O)Nc1c(Cl)cccc1Cl)C(=O)c1cc(S(=O)(=O)N(C)C)ccc1N1CCCC1	6.9	-7.1	-0.3	-0.7	0.1	-8.4
Cc1ccc(/C=N/NC(=O)c2nnn(-c3nonc3N)c2-c2ccccc2)o1	-0.1	1.4	-6.6	2.0	8.0	-5.2
CCC1Nc2ncnc(N3CCCCC3)c2N(Cc2ccc(C)cc2)C1=O (stereo not given)	29.4*!	-2.5	-5.5	-1.5	-1.6	-5.6
CCOc1c(OC(C)=O)ccc(/C=C/c2ccc3cccc(OC(C)=O)c3n2)c1[N+](=O)[O-]	-3.3	.	-8.2	.	10.9	29.4
NS(=O)(=O)c1cc(C(=O)NNC(=O)c2ccc3c(c2)OCO3)ccc1Cl	28.1*	-2.5	-7.1	-2.5	-3.9	4.4
CC(C)C[C@H]1CNC(=O)C(=O)N1C[C@H]1CCCN1C[C@H](CC(C)C)N1C[C@H](Cc2ccccc2)N(CCc2ccccc2)C(=O)C1=O	-2.1	1.7	-6.3	1.8	-4.4	.
CCCCCCc1cc2cc(S(=O)(=O)c3ccc(F)cc3)c(=O)oc2cc1O	-9.5	-277.8	53.5*	-76.9	-12.4	3.0
Cc1c(CC(=O)O)c(=O)oc2cc(OCc3ccc(F)cc3Cl)ccc12	50.9*	-139.6	-1.9	-53.7	-4.0	-0.4
CCN(CC)CCN1CCN(c2cnc(C)cn2)CC1	22.9*	-76.8	-6.2	-20.2	-2.2	.
C=CCN1C(=O)c2n[nH]c(C(C)C)c2C1c1ccccc1 (stereo not given)	.	3.4	-4.2	0.0	.	.
C#CCCN([C@H](C(=O)OC)C(C)CC)S(=O)(=O)c1ccccc1Br (stereo not given in full)	.	10.8	.	8.2	.	.
SMILES	NRP1-CendR mod	ADAM10 inh	CaV13 FRET inh	ADAM17 inh	FAS TE block	Arr AP2 block
O=C(NCCc1ccc(Cl)cc1)c1ccc(=O)[nH]c1	-4.1	3.3	-3.5	0.6	-6.7	-7.2
CCCn1c(N)c(C(=O)COC(=O)CNC(=O)c2ccccc2OCC)c(=O)[nH]c1=O	-10.4	-10.8	-5.7	-4.1	-7.7	-11.8
Cc1ccc(/C=N/Nc2nc3ccccc3[nH]2)s1	29.2*	-12.5	-2.6	-0.8	-8.6	0.2
COc1ccccc1-c1nnc(SCC(=O)NC2CCS(=O)(=O)C2)n1N (stereo not given)	22.1*	-2.2	-2.5	0.1	-2.6	3.6
COc1ccc(OC)c(-c2nc(C(=O)NC3CCN(Cc4ccccc4)CC3)cc3c2[nH]c2ccccc23)c1	-6.7	-88.5	.	-14.8	28.9	0.5
CC(C)OCCCn1c(=N)c(C(N)=S)cc2c(=O)n3ccccc3nc21	-26.4	i	44.7*	-391.9	-17.7	20.8
Cc1nc2sc3c(c2c(=O)n1NC(=O)CCBr)CCCC3	5.9	4.9	8.5	2.1	-4.9	61.8*
O=c1c2[nH]c3ccc(F)cc3c2ncn1CCCN1CCOCC1	46.6*	-48.4	-5.3	-16.5	-6.5	3.9
NC(=O)C1CCN(c2ccnc(Cl)n2)CC1	.	3.3	.	0.4	.	.
COc1ccc2nc(NC(=O)CN3CCOCC3)sc2c1	21.3*	-7.9	-2.2	-1.2	-11.8	-1.1
COC(=O)C1CCN(S(=O)(=O)c2ccc(Br)s2)CC1	-2.6	-6.7	-5.1	1.3	5.5	6.8
CC(=O)N=c1c(C#N)cc2c(=O)n3ccccc3nc2n1CCCOC(C)C	-11.8	i	+	i	13.3	-6.5
O=S1(=O)CCOCCCN1Cc1ccc(Cl)cc1	24.5*	1.8	-7.1	-4.7	-12.5	0.2
O=C(NNC(=S)Nc1cccc(C(F)(F)F)c1)c1ccc(Cl)cc1Cl	-7.3	15.7	-3.3	6.5	5.2	31.1
CCC(=O)Nc1nc2nc(-c3ccccc3)cc(-c3ccccc3)n2n1	20.7*	-109.0	.	-30.5	-5.4	-1.5
Fc1ccc(NC2CCC23CCC(c2ccccc2)CC3)cc1C(F)(F)F (stereo not given)	.	0.7	.	-0.5	.	.
